Source: the array DNA melting data of Ke et al. (doi:10.1101/2024.01.08.574731)

Legend:
[1] = folding enthalpy; higher = less favourable; fluorescence melt of hairpins on a sequencing array, two-state fit; settings: sodium 0.088 M
Summary of the method: (§1)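 Library hairpins on a sequenced MiSeq flow cell carried annealed Cy3 and quencher oligos, and their Cy3 fluorescence was imaged in 50 mM Na-HEPES pH 8.0 with 25 mM NaCl, in 2.5 °C steps up to 60 °C. Signals were normalised to Cy3 before quenching and to control constructs. Melting temperature and folding enthalpy were obtained from bootstrapped two-state fits, combined by inverse-variance weighting across four replicates, and the fitted temperatures were then raised by 9.35 °C to match UV melts.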

[2] = melting temperature; fluorescence melt of hairpins on a sequencing array, two-state fit, raised by 9.35 °C to match UV melts; settings: sodium 0.088 M
Summary of the method: as §1

AAACCGAAAGGTTT (((((....)))))
folding enthalpy [1]: -20.7 kcal/mol
Tm [2]: 52.8 °C

AAAGCGAAAGCTTT (((((....)))))
folding enthalpy [1]: -15.5 kcal/mol
Tm [2]: 63.4 °C

AACAAGAAATTGTT (((((....)))))
folding enthalpy [1]: -7.18 kcal/mol
Tm [2]: 23.3 °C

AACAGGAAACTGTT (((((....)))))
folding enthalpy [1]: -14.7 kcal/mol
Tm [2]: 40.5 °C

AACCAGAAATGGTT (((((....)))))
folding enthalpy [1]: -14.8 kcal/mol
Tm [2]: 40.2 °C

AACTGGAAACAGTT (((((....)))))
folding enthalpy [1]: -16.8 kcal/mol
Tm [2]: 38.8 °C

AAGTTGAAAAACTT (((((....)))))
folding enthalpy [1]: -10.6 kcal/mol
Tm [2]: 35.4 °C

AATCCGAAAGGATT (((((....)))))
folding enthalpy [1]: -17.8 kcal/mol
Tm [2]: 52 °C

AATCTGAAAAGATT (((((....)))))
folding enthalpy [1]: -13.1 kcal/mol
Tm [2]: 34.7 °C

ACAAAGAAATTTGT (((((....)))))
folding enthalpy [1]: -6.26 kcal/mol
Tm [2]: 22.5 °C

ACATGGAAACATGT (((((....)))))
folding enthalpy [1]: -19.7 kcal/mol
Tm [2]: 45 °C

ACCCTGAAAAGGGT (((((....)))))
folding enthalpy [1]: -19.2 kcal/mol
Tm [2]: 53.2 °C

ACGGGGAAACCCGT (((((....)))))
folding enthalpy [1]: -17.3 kcal/mol
Tm [2]: 65.1 °C

ACGGTGAAAACCGT (((((....)))))
folding enthalpy [1]: -22.9 kcal/mol
Tm [2]: 55 °C

ACGTGGAAACACGT (((((....)))))
folding enthalpy [1]: -22 kcal/mol
Tm [2]: 55.5 °C

ACTCCGAAAGGAGT (((((....)))))
folding enthalpy [1]: -20.5 kcal/mol
Tm [2]: 68.8 °C

ACTGAGAAATCAGT (((((....)))))
folding enthalpy [1]: -19.8 kcal/mol
Tm [2]: 34.8 °C

ACTGTGAAAACAGT (((((....)))))
folding enthalpy [1]: -21.8 kcal/mol
Tm [2]: 46.1 °C

AGACGGAAACGTCT (((((....)))))
folding enthalpy [1]: -21.2 kcal/mol
Tm [2]: 53.5 °C

AGACTGAAAAGTCT (((((....)))))
folding enthalpy [1]: -16.9 kcal/mol
Tm [2]: 46 °C

AGAGAGAAATCTCT (((((....)))))
folding enthalpy [1]: -8.28 kcal/mol
Tm [2]: 23.2 °C

AGCAAGAAATTGCT (((((....)))))
folding enthalpy [1]: -16 kcal/mol
Tm [2]: 39.3 °C

AGCCAGAAATGGCT (((((....)))))
folding enthalpy [1]: -19.1 kcal/mol
Tm [2]: 54.4 °C

AGGACGAAAGTCCT (((((....)))))
folding enthalpy [1]: -20.3 kcal/mol
Tm [2]: 68.5 °C

AGGAGGAAACTCCT (((((....)))))
folding enthalpy [1]: -18.3 kcal/mol
Tm [2]: 45 °C

AGGATGAAAATCCT (((((....)))))
folding enthalpy [1]: -22.2 kcal/mol
Tm [2]: 41.6 °C

AGGCAGAAATGCCT (((((....)))))
folding enthalpy [1]: -17.6 kcal/mol
Tm [2]: 54.7 °C

AGTAGCTGAAAAGTTACT ((((.((....)).))))
folding enthalpy [1]: -20.2 kcal/mol
Tm [2]: 36 °C

AGTCCGAAAGGACT (((((....)))))
folding enthalpy [1]: -18.7 kcal/mol
Tm [2]: 68.1 °C

AGTCTGAAAAGACT (((((....)))))
folding enthalpy [1]: -19.6 kcal/mol
Tm [2]: 47 °C

AGTGGGAAACCACT (((((....)))))
folding enthalpy [1]: -19.5 kcal/mol
Tm [2]: 49.8 °C

AGTGTGAAAACACT (((((....)))))
folding enthalpy [1]: -19.5 kcal/mol
Tm [2]: 49.7 °C

AGTTAGAAATAACT (((((....)))))
folding enthalpy [1]: -9.79 kcal/mol
Tm [2]: 25.8 °C

ATCGGGAAACCGAT (((((....)))))
folding enthalpy [1]: -24.1 kcal/mol
Tm [2]: 50.2 °C

ATCGTGAAAACGAT (((((....)))))
folding enthalpy [1]: -19.6 kcal/mol
Tm [2]: 49.5 °C

ATGGGGAAACCCAT (((((....)))))
folding enthalpy [1]: -23.4 kcal/mol
Tm [2]: 47.3 °C

ATGGTGAAAACCAT (((((....)))))
folding enthalpy [1]: -21.6 kcal/mol
Tm [2]: 47.1 °C

ATGTCGAAAGACAT (((((....)))))
folding enthalpy [1]: -19.6 kcal/mol
Tm [2]: 53.5 °C

ATTGGGAAACCAAT (((((....)))))
folding enthalpy [1]: -16.9 kcal/mol
Tm [2]: 40.3 °C

ATTTGGAAACAAAT (((((....)))))
folding enthalpy [1]: -12.8 kcal/mol
Tm [2]: 34.4 °C

CAAACCGAAAGGCTTG (((.((....)).)))
folding enthalpy [1]: -27 kcal/mol
Tm [2]: 38.4 °C

CAAACGAAAGTTTG (((((....)))))
folding enthalpy [1]: -23 kcal/mol
Tm [2]: 53 °C

CAAGGGAAACCTTG (((((....)))))
folding enthalpy [1]: -27.8 kcal/mol
Tm [2]: 43.9 °C

CAATGGAAACATTG (((((....)))))
folding enthalpy [1]: -26 kcal/mol
Tm [2]: 40.6 °C

CACGAGAAATCGTG (((((....)))))
folding enthalpy [1]: -23.5 kcal/mol
Tm [2]: 50.6 °C

CACGGGAAACCGTG (((((....)))))
folding enthalpy [1]: -30.9 kcal/mol
Tm [2]: 58.8 °C

CACTAGAAATAGTG (((((....)))))
folding enthalpy [1]: -16.9 kcal/mol
Tm [2]: 37.2 °C

CAGCTGAAAAGCTG (((((....)))))
folding enthalpy [1]: -25.4 kcal/mol
Tm [2]: 58.6 °C

CAGGAGAAATCCTG (((((....)))))
folding enthalpy [1]: -19.7 kcal/mol
Tm [2]: 43.7 °C

CAGTAGAAATACTG (((((....)))))
folding enthalpy [1]: -15.3 kcal/mol
Tm [2]: 38.6 °C

CAGTCGAAAGACTG (((((....)))))
folding enthalpy [1]: -27.2 kcal/mol
Tm [2]: 61.4 °C

CAGTTGAAAAACTG (((((....)))))
folding enthalpy [1]: -20.9 kcal/mol
Tm [2]: 44.7 °C

CATACGAAAGTATG (((((....)))))
folding enthalpy [1]: -25.1 kcal/mol
Tm [2]: 50.4 °C

CATTGGAAACAATG (((((....)))))
folding enthalpy [1]: -22.2 kcal/mol
Tm [2]: 42.3 °C

CCAATGAAAATTGG (((((....)))))
folding enthalpy [1]: -18.1 kcal/mol
Tm [2]: 41.9 °C

CCACGGAAACGTGG (((((....)))))
folding enthalpy [1]: -21.2 kcal/mol
Tm [2]: 69.2 °C

CCACTGAAAAGTGG (((((....)))))
folding enthalpy [1]: -25.3 kcal/mol
Tm [2]: 54.5 °C

CCATAGAAATATGG (((((....)))))
folding enthalpy [1]: -11.6 kcal/mol
Tm [2]: 35.2 °C

CCATTGAAAAATGG (((((....)))))
folding enthalpy [1]: -22.2 kcal/mol
Tm [2]: 41.6 °C

CCCTAGAAATAGGG (((((....)))))
folding enthalpy [1]: -20.7 kcal/mol
Tm [2]: 38.2 °C

CCTCGGAAACGAGG (((((....)))))
folding enthalpy [1]: -25.8 kcal/mol
Tm [2]: 55.7 °C

CGAAACGGAAACGTCTCG (((.(((....))).)))
folding enthalpy [1]: -27.3 kcal/mol
Tm [2]: 39 °C

CGAACGGAAACGTAGTCG ((((((....)))..)))
folding enthalpy [1]: -10.8 kcal/mol
Tm [2]: 26.4 °C

CGAACGGAAACGTATCG ((((((....))).)))
folding enthalpy [1]: -19.2 kcal/mol
Tm [2]: 36.1 °C

CGAACGGAAACGTTCTCG ((((((....)))..)))
folding enthalpy [1]: -11.2 kcal/mol
Tm [2]: 36.8 °C

CGAAGCGGAAACGCTCG (((.(((....))))))
folding enthalpy [1]: -22.7 kcal/mol
Tm [2]: 53.5 °C

CGAATCCGGAAACGGTCG (((..(((....))))))
folding enthalpy [1]: -11.9 kcal/mol
Tm [2]: 33.6 °C

CGACACCGGAAACGGTCG (((..(((....))))))
folding enthalpy [1]: -13.7 kcal/mol
Tm [2]: 42 °C

CGACAGAAATGTCG (((((....)))))
folding enthalpy [1]: -26.1 kcal/mol
Tm [2]: 52.9 °C

CGACCGGAAACGGAGTCG ((((((....)))..)))
folding enthalpy [1]: -27.2 kcal/mol
Tm [2]: 45.4 °C

CGACCGGAAACGGCGTCG ((((((....)))..)))
folding enthalpy [1]: -18.1 kcal/mol
Tm [2]: 50.2 °C

CGACCGGAAACGGCTCG ((((((....))).)))
folding enthalpy [1]: -28.8 kcal/mol
Tm [2]: 48.2 °C

CGACCGGAAACGGTGTCG ((((((....)))..)))
folding enthalpy [1]: -14.8 kcal/mol
Tm [2]: 43 °C

CGACTCGGAAACGATCG (((.(((....))))))
folding enthalpy [1]: -31.8 kcal/mol
Tm [2]: 40.5 °C

CGAGACGGAAACGTTCG (((.(((....))))))
folding enthalpy [1]: -26.3 kcal/mol
Tm [2]: 40.9 °C

CGAGCCGGAAACGGTTCG (((.(((....))).)))
folding enthalpy [1]: -40.1 kcal/mol
Tm [2]: 56 °C

CGAGCGCGGAAACGCTCG (((..(((....))))))
folding enthalpy [1]: -29.8 kcal/mol
Tm [2]: 68.5 °C

CGAGCGGAAACGCAATCG ((((((....)))..)))
folding enthalpy [1]: -19.3 kcal/mol
Tm [2]: 38.7 °C

CGAGCGGAAACGCCCTCG ((((((....)))..)))
folding enthalpy [1]: -12.8 kcal/mol
Tm [2]: 35.9 °C

CGAGCGGAAACGCCTCG ((((((....))).)))
folding enthalpy [1]: -29.6 kcal/mol
Tm [2]: 52.3 °C

CGAGCGGAAACGCGATCG ((((((....)))..)))
folding enthalpy [1]: -12.1 kcal/mol
Tm [2]: 47 °C

CGAGCGGAAACGCTTTCG ((((((....)))..)))
folding enthalpy [1]: -11.8 kcal/mol
Tm [2]: 30.4 °C

CGAGGCGGAAACGCATCG (((.(((....))).)))
folding enthalpy [1]: -37 kcal/mol
Tm [2]: 64.2 °C

CGAGGCGGAAACGCTCG (((.(((....))))))
folding enthalpy [1]: -20.5 kcal/mol
Tm [2]: 51 °C

CGAGTCCGGAAACGGTCG (((..(((....))))))
folding enthalpy [1]: -12.3 kcal/mol
Tm [2]: 42.4 °C

CGAGTCGGAAACGAATCG (((.(((....))).)))
folding enthalpy [1]: -39.9 kcal/mol
Tm [2]: 52.2 °C

CGAGTGCGGAAACGCTCG (((..(((....))))))
folding enthalpy [1]: -21.6 kcal/mol
Tm [2]: 47.7 °C

CGATCCGGAAACGGCTCG (((.(((....))).)))
folding enthalpy [1]: -28.7 kcal/mol
Tm [2]: 48.1 °C

CGATCGGAAACGAACTCG ((((((....)))..)))
folding enthalpy [1]: -9.8 kcal/mol
Tm [2]: 24.4 °C

CGATCGGAAACGACTTCG ((((((....)))..)))
folding enthalpy [1]: -11.3 kcal/mol
Tm [2]: 25.6 °C

CGATGACGGAAACGTTCG (((..(((....))))))
folding enthalpy [1]: -29.1 kcal/mol
Tm [2]: 36.7 °C

CGATGCGGAAACGCTCG (((.(((....))))))
folding enthalpy [1]: -28.4 kcal/mol
Tm [2]: 50 °C

CGATTCGGAAACGATTCG (((.(((....))).)))
folding enthalpy [1]: -33.2 kcal/mol
Tm [2]: 45.8 °C

CGCAAACGGAAACGTGCG (((..(((....))))))
folding enthalpy [1]: -36.2 kcal/mol
Tm [2]: 50.9 °C

CGCACGGAAACGTAGGCG ((((((....)))..)))
folding enthalpy [1]: -30.6 kcal/mol
Tm [2]: 46.3 °C

CGCACGGAAACGTATGCG ((((((....)))..)))
folding enthalpy [1]: -35.9 kcal/mol
Tm [2]: 46.7 °C

CGCACGGAAACGTGGCG ((((((....))).)))
folding enthalpy [1]: -25.9 kcal/mol
Tm [2]: 54.2 °C
